The text below walks through data of ChEMBL document CHEMBL4706714 (Bioorg Med Chem, 2021).

Activity calls are given as the source filed them. The rule behind the calls is not given here.

A short description of test [1]: Cytotoxicity against Chinese Hamster MTXRII-OuaR2-4 R2 cells assessed as reduction in cell proliferation after 96 hrs by CellTiter-blue assay. Conditions: Cricetulus griseus, R2, 96 h. In kind it is cell-based. (In general: Alamar Blue is a resazurin reagent that responds to reducing activity.)
The test system of test [2] is KB. The experiment in a line: Antiproliferative activity against human KB cells assessed as reduction in cell viability after 96 hrs in presence of folic acid by CellTiter-blue assay. The class given is functional, cell-based. The method in brief: (§1)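 Cells grown in folate-free RPMI with 10% dialyzed FBS, 2 nM leucovorin, 2 mM L-glutamine; 2500–5000 cells/well, inhibitors 0–1000 nM, with 200 nM folic acid added in parallel wells to block FR uptake.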

The test system of test [3] is IGROV-1. The experiment in a line: Antiproliferative activity against human IGROV1 cells assessed as reduction in cell viability after 96 hrs in presence of folic acid by CellTiter-blue assay. In kind it is functional, cell-based. The settings on record: IGROV-1, 96 h. The method, boiled down:
as §1

The target in test [4] is T1, Bifunctional purine biosynthesis protein ATIC (Homo sapiens, UniProt P31939). Nature of the test: Inhibition of human full length N-terminal His-tagged ATIC expressed in Chinese Hamster MTXRII-OuaR2-4 R2 cells assessed as reduction in THF formation using 10-CHOTHF as substrate by spectrophotometric method.
Target sequence in this assay (P31939 whole entry): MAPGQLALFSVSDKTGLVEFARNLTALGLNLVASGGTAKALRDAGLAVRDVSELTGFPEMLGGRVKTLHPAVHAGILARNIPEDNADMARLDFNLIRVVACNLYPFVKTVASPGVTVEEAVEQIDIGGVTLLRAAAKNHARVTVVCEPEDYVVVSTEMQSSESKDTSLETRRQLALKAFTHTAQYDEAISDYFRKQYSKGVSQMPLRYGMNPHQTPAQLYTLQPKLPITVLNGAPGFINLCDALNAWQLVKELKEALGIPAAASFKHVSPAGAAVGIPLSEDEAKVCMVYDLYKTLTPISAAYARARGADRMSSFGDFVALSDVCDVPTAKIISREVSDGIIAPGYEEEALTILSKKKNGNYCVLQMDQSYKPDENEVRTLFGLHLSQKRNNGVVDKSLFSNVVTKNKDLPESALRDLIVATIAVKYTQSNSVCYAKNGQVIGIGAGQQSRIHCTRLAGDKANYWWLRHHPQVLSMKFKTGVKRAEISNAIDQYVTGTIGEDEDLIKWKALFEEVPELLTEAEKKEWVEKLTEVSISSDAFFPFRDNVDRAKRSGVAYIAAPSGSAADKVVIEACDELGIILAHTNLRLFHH
The subject of test [5] is KB. Nature of the test: Antiproliferative activity against human KB cells assessed as reduction in cell viability after 96 hrs in presence of thymidine by CellTiter-blue assay. The class given is functional, cell-based. The method, boiled down: (§2)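 KB cells, 4000 cells/well, in folate-free RPMI 1640 with 10% dialyzed FBS and 2 nM leucovorin. A range of drug concentrations was co-incubated with adenosine (60 μM) or thymidine (10 μM) for 96 h at 37 °C. Proliferation was read by CellTiter-blue fluorescence. Data are representative of at least triplicate experiments.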

The test system of test [6] is KB. The experiment in a line: Antiproliferative activity against human KB cells assessed as reduction in cell viability after 96 hrs in presence of adenosine by CellTiter-blue assay. In kind it is functional, cell-based. The method in brief: as §2
In test [7] the test system is KB. Nature of the test: Antiproliferative activity against human KB cells assessed as reduction in cell viability after 96 hrs by CellTiter-blue assay. In kind it is functional, cell-based.
Test [8] relates to IGROV-1. Nature of the test: Antiproliferative activity against human IGROV1 cells assessed as reduction in cell viability after 96 hrs by CellTiter-blue assay. In kind it is functional, cell-based. Conditions: IGROV-1, 96 h.
Test [9] can be described thus: Inhibition of human full length N-terminal His-tagged GARFTase expressed in Chinese Hamster MTXRII-OuaR2-4 R2 cells assessed as reduction in THF formation using 10-CHOTHF as substrate by spectrophotometric method.
Test [10] addresses Folate receptor alpha (Homo sapiens) (UniProt P15328). The experiment in a line: Displacement of [3H]-folic acid from human FRalpha expressed in Chinese Hamster MTXRII-OuaR2-4 R2 cells after 15 mins by liquid scintillation counting method. In kind it is cell-based. The method in brief: (§3)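 RT16 (FRα) or D4 (FRβ) CHO transfectants, 1 × 10^6 cells, adhered 24 h; washed at 4 °C with DPBS, pH 3.5 acetate buffer to strip bound folate, then HBS pH 7.4. Incubated 15 min at 0 °C with 50 nM [3H]folic acid plus competitor 0–1 μM; bound label per mg protein (Folin-phenol).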
(In general: Loss of bound radioactivity is the signal in a displacement assay; it reports binding, not function.)

Test [11] addresses Folate receptor beta (Homo sapiens) (UniProt P14207). The experiment in a line: Displacement of [3H]-folic acid from human FRbeta expressed in Chinese Hamster MTXRII-OuaR2-4 R2 cells after 15 mins by liquid scintillation counting method. In kind it is cell-based. The method, boiled down:
as §3

Test [12] deals with IGROV-1. Nature of the test: Inhibition of GARFTase in human IGROV1 assessed as increase in GAR level at 1 uM after 48 hrs by LC-MS/MS analysis. The method in brief: (§4)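 NCI-IGROV1 ovarian cells in folate-free RPMI, 10% FBS, 2 mM L-glutamine, five replicate dishes, adhered 24 h; medium replaced and 1 μM inhibitor or DMSO vehicle added for 48 h. Extracted metabolites measured by reverse-phase LC-MS, negative ion mode, identified by exact mass and retention time against standards; normalized to cell protein; expressed relative to vehicle control.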

For test [13], the system named is IGROV-1. The experiment in a line: Inhibition of GARFTase in human IGROV1 assessed as decrease in fGAR level at 1 uM after 48 hrs by LC-MS/MS analysis relative to control. The method in brief: as §4
Test [14] deals with T1, Bifunctional purine biosynthesis protein ATIC. Nature of the test: Inhibition of AICARFTase in human IGROV1 assessed as decrease in ZMP level at 1 uM after 48 hrs by LC-MS/MS analysis relative to control. The settings on record: IGROV-1. The method in brief:
as §4
Target sequence in this assay (P31939 whole entry, looked up): as the sequence (P31939 whole entry) above

Test [15] in a line: Inhibition of de nova purine biosynthesis in human IGROV1 assessed as decrease in IMP level at 1 uM after 48 hrs by LC-MS/MS analysis relative to control. The class given is functional. The settings on record: IGROV-1. The method in brief: as §4
The nature of test [16]: Inhibition of de nova purine biosynthesis in human IGROV1 assessed as decrease in ATP level at 1 uM after 48 hrs by LC-MS/MS analysis relative to control. The class given is functional. Conditions: IGROV-1. The method in brief: as §4
The nature of test [17]: Inhibition of de nova purine biosynthesis in human IGROV1 assessed as decrease in ADP level at 1 uM after 48 hrs by LC-MS/MS analysis relative to control. The class given is functional. Conditions: IGROV-1. The method, boiled down: as §4
In test [18] the test system is IGROV-1. Nature of the test: Inhibition of de nova purine biosynthesis in human IGROV1 assessed as decrease in AMP level at 1 uM after 48 hrs by LC-MS/MS analysis. In kind it is functional. The method in brief:
as §4

Sequence of Folate receptor beta (Homo sapiens) (P14207 17-230 limits assumed): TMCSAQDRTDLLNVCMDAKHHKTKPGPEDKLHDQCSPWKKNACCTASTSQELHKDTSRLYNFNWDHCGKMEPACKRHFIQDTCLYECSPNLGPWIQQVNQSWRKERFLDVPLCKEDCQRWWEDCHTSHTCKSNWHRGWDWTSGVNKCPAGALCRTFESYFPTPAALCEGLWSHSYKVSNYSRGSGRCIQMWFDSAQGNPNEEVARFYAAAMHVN
Sequence of Folate receptor alpha (Homo sapiens) (P15328 25-234 limits assumed): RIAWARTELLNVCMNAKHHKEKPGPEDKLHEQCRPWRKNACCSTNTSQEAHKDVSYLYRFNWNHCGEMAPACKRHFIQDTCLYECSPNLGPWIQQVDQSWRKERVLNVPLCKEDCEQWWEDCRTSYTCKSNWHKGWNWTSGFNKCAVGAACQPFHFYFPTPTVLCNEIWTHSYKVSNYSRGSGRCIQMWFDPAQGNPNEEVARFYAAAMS

In the case of `Nc1nc2sc(CCCCc3ccc(C(=O)N[C@@H](CCC(=O)O)C(=O)O)cc3)cc2c(=O)[nH]1`, the IC50 in test [1], in test [2] and in [3] was > 1000 nM throughout. The inhibitory constant (Ki) in test [4] came to 9480 nM. Moreover, in [5], the outcome was Active. Also, the outcome in [6] was inactive.

Consider `Nc1nc2sc(CCCCc3cc(C(=O)N[C@@H](CCC(=O)O)C(=O)O)cs3)cc2c(=O)[nH]1`, for which the half-maximal inhibitory concentration (IC50) in test [1] is > 1000 nM; in test [7] it was 4.74 nM; in test [2], > 1000 nM; in [8] it was > 1000 nM; in test [3], > 1000 nM. The Ki in [9] was found to be 150 nM; in test [4] it was 1070 nM. For the same compound, in test [5], the result was Active. The outcome in test [6] was inactive.

In the case of `Nc1nc2sc(CCCc3cc(C(=O)N[C@@H](CCC(=O)O)C(=O)O)cs3)cc2c(=O)[nH]1`, the IC50 in test [1] was > 1000 nM; in test [7] it was 1.82 nM; in test [2], > 1000 nM; in [8], 26 nM; in test [3], > 1000 nM. Also, the Ki turned out to be 910 nM in [9] and 8370 nM in [4]. Besides, in test [5], the result was Active. Further, in [6], the result was inactive.

In the case of `Nc1nc2sc(CCCCc3csc(C(=O)N[C@@H](CCC(=O)O)C(=O)O)c3)cc2c(=O)[nH]1`, the IC50 in [1] was > 1000 nM; in test [7] it was 6.85 nM; in test [2], > 1000 nM; in test [8] it was 108 nM; in test [3] it was > 1000 nM. Besides, the inhibition constant (Ki) was > 150000 nM in test [9] and 8030 nM in [4]. The result in test [5] was Active. In [6], the result was inactive.

`Nc1nc2sc(CCCCc3ccc(C(=O)N[C@@H](CCC(=O)O)C(=O)O)s3)cc2c(=O)[nH]1`: the IC50 was > 1000 nM in test [1]; 2.1 nM in test [7]; > 1000 nM in [2]; 10.1 nM in test [8]; > 1000 nM in [3]. The Activity amounted to 89% in [10] and 60% in test [11]. For the same compound, the results for the inhibitory constant (Ki) in test [9] and in test [4] were 1360 nM and 5150 nM, respectively. The result in [5] was Active. Besides, the outcome in test [6] was inactive. In addition, the fold change (FC) in test [12] was determined as 150. In addition, the inhibition in test [13] stood at 50%. Also, the inhibition result in test [14] and in test [18] was “Active” each time. In addition, the inhibition at 1 µM in test [15] is 60%; in [16], 75%; in test [17] it was 60%.

As for `Nc1nc2[nH]c(CCCc3ccc(C(=O)N[C@@H](CCC(=O)O)C(=O)O)s3)cc2c(=O)[nH]1`, in test [12], the fold change (FC) was 150. Besides, the inhibition in [13] amounted to 99%; in test [14], 50%. Besides, the inhibition at 1 µM turned out to be 60% in test [15], 75% in test [16] and 60% in test [17]. Also, the inhibition entry in test [18] is “Active”.

As for `Nc1nc2sc(CCCc3csc(C(=O)N[C@@H](CCC(=O)O)C(=O)O)c3)cc2c(=O)[nH]1`, the IC50 in [1] was > 1000 nM; in [7], 1.48 nM; in [2], > 1000 nM; in test [8], 86.7 nM; in test [3], > 1000 nM. In test [4], the Ki stood at 19800 nM. The outcome in test [5] was Active. Further, the result in test [6] was inactive.

Turning to `Nc1nc2sc(CCCCc3ccc(C(=O)N[C@@H](CCC(=O)O)C(=O)O)o3)cc2c(=O)[nH]1`, the half-inhibitory concentration (IC50) in test [1] is > 1000 nM; in test [7], 7.9 nM; in test [2], > 1000 nM; in test [8], > 1000 nM; in test [3], > 1000 nM. The Activity in test [10] came to 89%; in test [11] it was 60%. The values for the inhibition constant Ki in test [9] and in test [4] were 10700 nM and 24700 nM, respectively. Moreover, in test [5], the result was Active. Further, the result in test [6] was inactive.

For the compound `Nc1nc2[nH]cc(CCCCc3ccc(C(=O)N[C@@H](CCC(=O)O)C(=O)O)cc3)c2c(=O)[nH]1`, the outcome in test [5] was Active. Also, the outcome in test [6] was inactive.

In the case of `Nc1nc2[nH]cc(CCc3ccc(C(=O)N[C@@H](CCC(=O)O)C(=O)O)cc3)c2c(=O)[nH]1` [PEMETREXED], the inhibitory constant (Ki) in test [9] was > 150000 nM.

As to `Nc1nc2sc(CCCc3ccc(C(=O)N[C@@H](CCC(=O)O)C(=O)O)s3)cc2c(=O)[nH]1`, the concentration for half-maximal inhibition (IC50) in [1] is > 1000 nM; in [7], 1.42 nM; in [2] it was > 1000 nM; in test [8], 54.1 nM; in [3], > 1000 nM. The Activity was 89% in test [10] and 60% in test [11]. Moreover, the inhibitory constant (Ki) was determined as 8190 nM in test [9] and 14500 nM in [4]. Moreover, the outcome in test [5] was Active. Besides, in test [6], the outcome was inactive. Further, the fold change (FC) in test [12] amounted to 150. The inhibition in test [13] stood at 75%. The inhibition entry in [14] and in test [18] was “Active” each time. For the same compound, the inhibition at 1 µM was 60% in [15], 75% in test [16] and 60% in [17].

As a reminder, the IC50 is the concentration that gives 50% inhibition. By Ki is commonly meant a measure of affinity in units of concentration, obtained from inhibition or displacement. By inhibition is commonly meant the change of the read-out against control, counted positive when it falls.
